This is an account of results in the EternaBench riboswitch data.

For the data set, the system named is MS2 coat protein. In words: apparent Kd, MS2 coat protein; higher = weaker binding; RNA-MaP array; FMN 200 µM where present. The essentials:
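SNAP-549-labelled MS2 coat protein, doubled from 0.7 or 1.5 nM to 3 µM, was titrated over designs transcribed by stalled E. coli RNA polymerase on Illumina sequencing-chip clusters. Titrations were run without and then with constant ligand in 100 mM Tris-HCl pH 7.5, 80 mM KCl, 4 mM MgCl2, BSA, DTT, yeast tRNA and Tween-20. The apparent Kd is the median of filtered per-cluster fits to green signal normalised to red-channel RNA signal and control-cluster median Fmax.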

The mark [1] stands for this setting: designed as: ON switch for flavin mononucleotide, no ligand.
The mark [2] stands for this setting: ligand present: flavin mononucleotide, designed as: ON switch for flavin mononucleotide.
Where [3] appears, read: designed as: OFF switch for flavin mononucleotide, no ligand.
Where [4] appears, read: ligand present: flavin mononucleotide, designed as: OFF switch for flavin mononucleotide.

A word on the apparent Kd: it is the concentration giving half-maximal binding under the conditions of the assay. As to “CUACUCAUGUAAGGAUAUGCAGCCGAAACGGCUGCAGAAGGUACUAUAAUACAUGAGGAUCACCCAUGUAAAAUAAAUAAAGUU”, the “apparent Kd” value is 33.8 nM under setting [1] and 14.7 nM under setting [2].
On to “UUUCUCGUUGUGAGGAUAUCGUUUUUGUCUCGGAUCGAGAAGGCACAUGAGGAUCACCCAUGUUUGUUGUGGUU”, for which the “apparent Kd” value by setting is: under setting [3], 85.1 nM; under setting [4], 103 nM.
“GCGUUUGUAUCACAUGUAUUACAUGAGGAUCACCCAUGUUACUAGGAUAUGUAUUAGUAUUUUCAACAGAAGGAGUAAGAACGC”: the “apparent Kd” value came to 18.8 nM under setting [3] and 23.5 nM under setting [4].
Take “CAGUACUGAGGAUAUACAUGAGGAUCACCCAUGUAUCCUAGCUAGGAAACUAGCAAAUGUAGAAGGCAGUACUG”: the “apparent Kd” value by setting is: under setting [3], 62.5 nM; under setting [4], 458 nM.
Regarding “GUAGAGUAAGGAUAUGUAGAAUAGGAUAGAAUGGUUAGAAUACAGAAGGUACAUGAGGAUCACCCAUGUAAUGU”, the “apparent Kd” value reads like this: under setting [3], 17.7 nM; under setting [4], 19.6 nM.
Taken in the same sequence, the figures for “GUUAUGCAGCAGGAUAUCCAUCCGCGGUAUGAUGGAGAAGGGCUGACAUGAGGAUCACCCAUGUGCGUCCUAGG” were 40.3 nM and 97.1 nM.
As to “AUACAUGAGGAUCACCCAUGUUACUUGGUCUUGAUAUUACGUAGAAGGAUGAUAUUAUUAUUAGCAUAGGAUAUACAAUUUGUA”, the “apparent Kd” value under setting [3] amounted to 17 nM and the “apparent Kd” value under setting [4] was 12.8 nM.
Taken in the same sequence, the figures for “GAUGUUUGAGGAUAUACAUGAGGAUCACCCAUGUGUGUCCAUACGCGUGAGUCUUCGUGUAGAAGGCGGGCGUC” were 14.1 nM and 15.5 nM.
As to “UGGUUGUCAGGAUAUUGGGUAUUCAACUUUAGUUUUAUAUUCGAGAAGGGACAUGAGGAUCACCCAUGUUACGU”, the “apparent Kd” value under setting [3] amounted to 36.2 nM and the “apparent Kd” value under setting [4] came to 166 nM.
For “GUGUACAGAGGAUAUAUAUGAGCUAGGAAACUAGCAACCUCACAUGAGGAUCACCCAUGUAGAAGGCUGUACAC” the same measures were 103 nM and 346 nM.
For the sequence “UGAUAGGACAGAGGAUAUACCGAUAGGAGAUACUAUCGACUAGUCCUCACAUGAGGAUCACCCAUGUAGAAGGCUGUCCUAUCU”, the “apparent Kd” value turned out to be 22.8 nM under setting [3] and 269 nM under setting [4].
Consider “GUAUGAUUAAGAGGAUAUAUACAACAUGAGGAUCACCCAUGUACCCGUGUAGUAGAAGGUUUGUUUUUAUAUAAUAAUAUAAUU”, for which the “apparent Kd” value amounted to 26.6 nM under setting [1] and 19.1 nM under setting [2].
Taken in the same sequence, the figures for “UAAUCUCAGAUAGGAUAUAUAGGAUGAUUUAAGACUGAACAUGAGGAUCACCCAUGUGAUUAUCUGUAGAAGGAUCAAUUAGCC” were 476 nM and 365 nM.
For “GCAAAGCCUGACAUGAGGAUCACCCAUGUUAGAUUGUUAUGUCAGGAUAUUGUCUAGCAACUAGACAAGAAGGGAUGCUCUGCC” the same measures were 377 nM and 194 nM.
As to “UGGUACUAGGGAGGAUAUGGGAAGAUACAUGAGGAUCACCCAUGUUCAAGAAUGCCGAGAGGCAACUAGAAGGCCCUAGUACCU”, the “apparent Kd” value came out at 928 nM under setting [1] and 46.2 nM under setting [2].
Taken in the same sequence, the figures for “UGUGUUAUCGGAGGAUAUCGAUAUCAAACAUGAGGAUCACCCAUGUUGAGGAUCACCCAUGUCCACGAGAAGGCCGGCGUACUC” were 23.8 nM and 24.1 nM.
Take “CUUGUACAUGAGGAUCACCCAUGUUAGGAUAUCUCGCCGUCGGCUUGCCGACGGUAUUAGAGAAGGGACUUGGG”: the “apparent Kd” value is, setting by setting: under setting [3], 56 nM; under setting [4], 33 nM.
On to “UGGUACAUGGGAGGAUAUCAUGUAGUAACAUGAGGAUCACCCAUGUCGAUGGAGACAUCGGAGAUUGAGAAGGCCCAUGUACCU”, for which the “apparent Kd” value under setting [1] came out at 921 nM and the “apparent Kd” value under setting [2] is 32.5 nM.
For “CGCAAGUAUACAUGAGGAUCACCCAUGUCAGAAAGGGUAAUCAGAAGGUACUAUUAGAGAUAGAGUAAGGAUAUGAAAUUUGCG” the same measures were 718 nM and 138 nM.
For the sequence “UCCGUGGCAUCUCGCGCAUGUCCACAUGAGGAUCACCCAUGUCAGGAUAUACGGAAUGUCGUUCCGUAGAAGGGACAAGGGCUG”, the “apparent Kd” value reads like this: under setting [3], 178 nM; under setting [4], 69.7 nM.
Turning to “AUGCAGCUACCACAGGAUAUACGUGGAUCGACAUGAGGAUCACCCAUGUAUAUCCUAAUAAUUGCGUAGAAGGGUGGUCAGCUGC”, the “apparent Kd” value by setting is: under setting [1], 1540 nM; under setting [2], 103 nM.
Take “AAAAAACAUGAGGAUCACCCAUGUGAGGAUAUCGAGAAGAAGAAGAAGAAGAAGAGAACGAGAAGGCACAAAAA”: the “apparent Kd” value under setting [3] worked out at 47.4 nM and the “apparent Kd” value under setting [4] was found to be 51.5 nM.
As for “UGUUGUAUUACAGGAUAUCUAGUAUUUUUAUUUAGAGAAGGGUAUUCACAUGAGGAUCACCCAUGUAUAUACGAGGAAGUUGUG”, the “apparent Kd” value reads like this: under setting [1], 34.3 nM; under setting [2], 38.8 nM.
For “ACGAGGCUAGGAUAUACACAUCUGAUGACUCAUCCUAAAACACAUGAGGAUCACCCAUGUAGAAGGAGCAAAUA”, the “apparent Kd” value is, setting by setting: under setting [3], 20.3 nM; under setting [4], 15.1 nM.
Regarding “CGGCAAUGACGAGGAUAUAGACAUGAGGAUCACCCAUGUAACAGUAUUACAGGGCGUCUUCUCGGCUAGAAGGCGUUCUAUGCC”, the “apparent Kd” value came out at 59.4 nM under setting [3] and 62.6 nM under setting [4].
Taken in the same sequence, the figures for “AUGUUACAUGAGGAUCACCCAUGUGAGGAUAUGUGUAUCCCUAAAAAAGUGUGGGACCACAGAAGGUACUUGGA” were 51.5 nM and 50.4 nM.
On to “GCGGAGGGUACAGGAUAUCGUCCUUAGUUGGUACGAGAAGGGUAGCGCUGCCACAUGAGGAUCACCCAUGUGCCCAAACUAAAA”, for which the “apparent Kd” value came to 159 nM under setting [1] and 201 nM under setting [2].
Take “CAGGUAGACUGAGGAUAUACAAUAAACAGCUAGUCUAUCUAGCUGCCGACAUGAGGAUCACCCAUGUAGAAGGCAGUCUGCCUG”: the “apparent Kd” value was determined as 18.5 nM under setting [3] and 40 nM under setting [4].
Regarding “UUAUUAAGUGUGAGGAUAUGCUGGUCCUUGGAUCAGCAGAAGGCACAUGAGGAUCACCCAUGUACAAUAUUUUA”, the “apparent Kd” value under setting [3] came to 39 nM and the “apparent Kd” value under setting [4] came out at 230 nM.
Consider “UAUAUUAUUAUAGGAUAUGGAUAUGAUGCAUAUCCAGAAGGGUGAUUAUAAUAUAAUCUAUACAUGAGGAUCACCCAUGUUUAU”, for which the “apparent Kd” value is, setting by setting: under setting [1], 216 nM; under setting [2], 78.5 nM.
With “UAUAAUUAGUAGAAGGACGGUGAGUAAGAGGUCGUAGGAUAUACAACUGACAUGAGGAUCACCCAUGUGUGUAUGUUGGGAAGG”, the “apparent Kd” value is, setting by setting: under setting [3], 11.1 nM; under setting [4], 9.9 nM.
Taken in the same sequence, the figures for “GUAGCUACAUGAGGAUCACCCAUGUAGGAUAUCGCUAUUGUAAUCAUGUUACAUGAUUACAAUAGCGAGAAGGACGUGAGCUAC” were 8.39 nM and 8.7 nM.
“GUACAGUAGUGAGGAUAUACGAGAUCGAUAGAUCGGCGAUCCAUUAAUACAUGAGGAUCACCCAUGUAGAAGGCACUUCUGUAC”: the “apparent Kd” value runs as follows: under setting [3], 5.84 nM; under setting [4], 82.5 nM.
Taken in the same sequence, the figures for “CCGGAAAUAGAGGAUAUAGGACUGGAUACAGUCCUAGAAGGCUAUACAUGAGGAUCACCCAUGUGUCCUACCGG” were 15.7 nM and 44 nM.
For “GUCAGCUCGUGAGGAUAUACAUGUGCUGGAUACAGCAUUAAAUAAUUCACAUGAGGAUCACCCAUGUAGAAGGCACGAGCUGAU” the same measures were 17.9 nM and 42.9 nM.
Regarding “UGUGCGUAUGUGAGGAUAUGCUGGUCCUUGGCUCGGCAGAAGGCACAUGAGGAUCACCCAUGUGGUGUCGUACC”, the “apparent Kd” value runs as follows: under setting [3], 38.6 nM; under setting [4], 189 nM.
